Results of several laboratories.
Lines come from different studies, so protocols differ.
Target: Mitogen-activated protein kinase 9 (MAPK9, Homo sapiens, UniProt P45984)

CC1(C)NC(=O)c2[nH]c3c(Cl)c(Cl)ccc3c2C1C#N (centres unmarked)
ΔTm (thermal stability, DSF; 10 µM): 0.8 °C

CC1=C(C#N)[C@@H](c2ccc3[nH]nc(C)c3c2)C(C#N)=C(c2ccc(Cl)cc2)N1
remaining binding (cell-free assay, competition with immobilised ligand; 1 µM): 89.5%

COc1cc(/C=C/C(=O)CC(=O)/C=C/c2ccc(O)c(OC)c2)ccc1O
activity vs control (enzyme activity, inhibitor; 1 µM): 104%

COc1cc(Nc2cnc(C#N)c(O[C@H](C)CN(C)C)n2)ncc1-c1cnn(C)c1
remaining activity (enzyme activity, inhibitor, radiometric; 10 µM): 79%

Cn1c(=O)n(-c2ccc(C(C)(C)C#N)cc2)c2c3cc(-c4cnc5ccccc5c4)ccc3ncc21
remaining activity (enzyme activity, inhibitor; 10 µM): 89%

Nc1nc(NC2CCCCC2)sc1C(=O)c1ccccc1
remaining activity (enzyme activity, inhibitor; 10 µM): 39%

Cc1ccc(C(=O)NCc2ccsc2)cc1C#Cc1cn(C(C)C)c2ncnc(N)c12
activity vs control (enzyme activity, inhibitor; 1 µM): 85%

CCN(CC)CCNC(=O)c1c(C)[nH]c(/C=C2\C(=O)Nc3ccc(F)cc32)c1C
remaining signal (cell-free assay; 0.5 µM): 96.7%

CC/C(=N\NC(=O)NCc1cccc(O)c1)c1ccc(O)c(C)c1O
inhibition (enzyme activity, inhibitor; 0.1 µM): -4.8%

O=C(NCc1ncc(C(F)(F)F)cc1Cl)c1ccc2c(c1)C1(CCS(=O)(=O)CC1)[C@@H](C1CC1)N2S(=O)(=O)c1ccc(F)cc1
remaining binding (cell-free assay, competition with immobilised ligand; 1 µM): 82%

CNC(=O)c1cc(Oc2ccc(NC(=O)Nc3ccc(Cl)c(C(F)(F)F)c3)cc2)ccn1
inhibition (enzyme activity, inhibitor; 0.3 µM): 7%

Cc1ccc(NC(=O)c2ccc(C)c(C(F)(F)F)c2)cc1C#Cc1nn(C2CCC(O)CC2)c2ncnc(N)c12 (centres unmarked)
remaining signal (cell-free assay; 10 µM): 13%

O=C(Nc1cnn(-c2csc(C(=O)NC3COC3)c2)c1)Nc1ccccc1Cl
remaining activity (enzyme activity, inhibitor; 5 µM): 34.1%

Cn1nc(C(F)(F)F)cc1-c1cnc(N2CCc3cc(S(=O)(=O)Nc4c(F)cc(Cl)cc4F)cc(N4CCCC4=O)c32)nc1
remaining binding (cell-free assay, competition with immobilised ligand; 1 µM): 95%

Nc1ncnc2occ(-c3ccc(NC(=O)Nc4cc(C(F)(F)F)ccc4F)cc3)c12
remaining signal (cell-free assay, inhibitor; 20 µM): 0%

O=C(Nc1cnn(-c2csc(C(=O)NC3COC3)c2)c1)Nc1c(F)cccc1Cl
remaining activity (enzyme activity, inhibitor; 5 µM): 22.7%

N#CC1c2c([nH]c3c(Cl)c(Cl)ccc23)C(=O)NC12CCCCC2 (racemic)
ΔTm (thermal stability, DSF; 10 µM): 0.7 °C

CN(C)C(=O)Cn1cc(-c2nc([C@@](C)(c3ccc(-c4cnc(N)nc4)cc3)C3CC3)no2)cn1
remaining binding (cell-free assay, competition with immobilised ligand; 1 µM): 75%

CN(c1ncccc1CNc1nc(Nc2ccc3c(c2)CC(=O)N3)ncc1C(F)(F)F)S(C)(=O)=O
inhibition (enzyme activity, inhibitor; 1 µM): 12.4%

CC(C)CC(=O)N1CCc2nc(-c3ccc(Br)cc3)nc(N(C)Cc3ccccc3)c2C1
remaining binding (cell-free assay, competition with immobilised ligand; 0.1 µM): 72%

Clc1ccc(Nc2nnc(Cc3ccncc3)c3ccccc23)cc1
remaining signal (cell-free assay; 0.5 µM): 97.5%

CC(C)(C)C(=O)c1sc(NC2CCCCC2)nc1N
remaining activity (enzyme activity, inhibitor; 10 µM): 90%

FC(F)(F)c1ccc2c(c1)nc(-c1cccnc1)n2C1CC1
remaining binding (cell-free assay, competition with immobilised ligand; 1 µM): 100%

Cn1c2c(Cl)c(Cl)ccc2c2cn[nH]c(=O)c21
ΔTm (thermal stability, DSF; 10 µM): 0 °C

COc1ccc2c(O[C@@H]3C[C@H]4C(=O)N[C@]5(C(=O)O)CC5/C=C\CCCCC[C@H](NC(=O)OC5CCCC5)C(=O)N4C3)cc(-c3csc(NC(=O)C(C)C)n3)nc2c1C (some centres unmarked)
remaining binding (cell-free assay, competition with immobilised ligand; 1 µM): 71%

Cc1ccc(NC(=O)c2ccc(CN3CCN(C)CC3)cc2)cc1Nc1nc(-c2cccnc2)cs1
remaining signal (cell-free assay; 0.5 µM): 110%

CC(C)(C)c1nc(-c2cccc(NS(=O)(=O)c3c(F)cccc3F)c2F)c(-c2ccnc(N)n2)s1
remaining activity (enzyme activity, inhibitor, radiometric; 1 µM): 105%

C[C@@H](c1cccc(C#N)c1)n1cc(Cl)cc(C(N)=O)c1=N
remaining binding (cell-free assay, competition with immobilised ligand; 1 µM): 82%

Cn1c2c(c3ccc(Cl)c(Cl)c31)C(C#N)C1(CCOCC1)NC2=O (centres unmarked)
ΔTm (thermal stability, DSF; 10 µM): 0 °C

COc1cc2ncnc(Nc3ccc(Oc4ccccc4)c(C)c3C)c2cc1OC
inhibition (enzyme activity, inhibitor; 1 µM): 7%

O=C1Nc2ccc(Cl)cc2C1=Cc1cc(Cl)c(O)c(Cl)c1
remaining signal (cell-free assay; 0.5 µM): 100%

CCC1(CC)NC(=O)c2c(c3ccc(Cl)c(Cl)c3n2C)C1C#N (centres unmarked)
ΔTm (thermal stability, DSF; 10 µM): 0.1 °C
